CHOP inhibitor – inhibitors of CHOP promoter induction, primary screen, cell-based, unfolded protein response, luciferase reporter; inhibition, % at 10 µM; AID 2732, 2010; CHO-K1 CHOP-promoter luciferase, tunicamycin-induced, 15-18 h; 220,000 compounds, 3.8% hits;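 active means compounds that reduced the stress-induced luciferase reporter signal by more than about 70% of percent inhibition, limit read from the data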;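 further: 0% = tunicamycin plus vehicle and 100% = wells without tunicamycin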
ANO1 activ – TMEM16A chloride channel activators or potentiators, primary screen, cell-based, HTS | B-score at 10 µM | HEK293 TMEM16A/YFP-H148Q/I152L, iodide quench fluorescence; hits give low values | 340,000 compounds, 0.3% hits;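 active means fluorescence-ratio B-score plate-corrected deviation score at least 3 library SD below zero, with starting fluorescence score within 5 deviations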;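 further: channel opened by trigger with iodide after compound preincubation; score built on the fluorescence ratio of max minus min over baseline; more negative score means more quench and so TMEM16A activation or potentiation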
Target sequence (Q8BHY3 whole entry, looked up): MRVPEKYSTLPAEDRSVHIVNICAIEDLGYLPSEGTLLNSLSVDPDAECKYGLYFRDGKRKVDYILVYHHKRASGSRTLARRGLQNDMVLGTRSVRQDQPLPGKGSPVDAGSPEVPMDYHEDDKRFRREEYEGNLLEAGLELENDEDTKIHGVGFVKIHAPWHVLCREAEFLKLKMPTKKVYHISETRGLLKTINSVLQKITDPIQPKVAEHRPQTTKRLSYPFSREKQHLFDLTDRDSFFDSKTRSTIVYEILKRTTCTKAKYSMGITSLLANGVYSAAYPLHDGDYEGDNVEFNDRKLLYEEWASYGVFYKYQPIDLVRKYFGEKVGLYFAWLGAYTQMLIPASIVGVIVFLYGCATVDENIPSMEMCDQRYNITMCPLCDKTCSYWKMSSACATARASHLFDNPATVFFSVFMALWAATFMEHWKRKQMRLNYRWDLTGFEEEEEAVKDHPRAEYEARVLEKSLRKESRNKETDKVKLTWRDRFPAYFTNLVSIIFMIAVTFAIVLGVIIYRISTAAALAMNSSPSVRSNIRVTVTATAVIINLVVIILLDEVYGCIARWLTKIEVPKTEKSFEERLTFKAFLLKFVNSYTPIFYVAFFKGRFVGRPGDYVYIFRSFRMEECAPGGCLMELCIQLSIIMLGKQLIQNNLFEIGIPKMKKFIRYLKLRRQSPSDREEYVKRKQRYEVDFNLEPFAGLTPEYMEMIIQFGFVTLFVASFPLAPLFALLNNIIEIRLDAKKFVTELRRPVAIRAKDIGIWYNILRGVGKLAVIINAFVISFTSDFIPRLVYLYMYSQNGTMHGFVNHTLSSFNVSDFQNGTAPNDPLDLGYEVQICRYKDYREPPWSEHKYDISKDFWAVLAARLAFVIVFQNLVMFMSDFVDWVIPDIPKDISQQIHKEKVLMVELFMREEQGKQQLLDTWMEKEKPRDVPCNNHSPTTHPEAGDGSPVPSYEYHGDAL
XBP1 UPR activ – activators of adaptive XBP1 UPR arm, primary screen, cell-based, CHO-XBP1 luciferase reporter, luminescence, uHTS. IRE1-XBP1 UPR activation; percent of tunicamycin response, DMSO as zero. activation, % at 20 µM. 330,000 compounds, 0.33% hits. AID 463104, 2010;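 active means versus positive control, 20 µM dose yields 30% or more activation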;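 further: 100% = tunicamycin at 10 µg/mL and 0% = DMSO only wells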
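Material – CHO cell line with stable XBP1 luciferase reporter · Buffer or medium – F12 plus 10% FBS · Compound – single point, 20 µM final compound, 1% DMSO · Schedule – 16-18 h cell attachment at 37 °C, then 6 h compound exposure · Signal – Steady-Glo luminescence read · Benchmarks – high control tunicamycin 10 µg/mL final, low control DMSO vehicle only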
CHOP UPR activ – activators of apoptotic CHOP UPR arm, primary screen, cell-based, CHO-CHOP luciferase reporter, luminescence, uHTS. UPR activation; percent of tunicamycin response over DMSO baseline. activation, % at 10 µM. 330,000 compounds, 0.34% hits. AID 449763, 2010;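 active means at 10 µM dose, activation of 40% or more, normalized to positive control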;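 further: 100% = tunicamycin at 10 µg/mL and 0% = DMSO alone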
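Assay system: CHO-CHOP cells, stable luciferase reporter of PERK-eIF2a-CHOP signalling / Buffer or medium: F12 plus 10% serum / Compound dosing: one dose, 10 µM in 0.5% DMSO / Times: 6 h compound treatment, 37 °C / Technique: luciferase luminescence / Read-out: % reporter activation, DMSO baseline versus tunicamycin full activation / Benchmarks: tunicamycin and DMSO controls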
ANO1 block – TMEM16A chloride channel inhibitors, primary screen, cell-based, HTS. HEK293 TMEM16A/YFP iodide influx fluorescence, ionomycin. Anoctamin-1 (Mus musculus), Q8BHY3. 310,000 compounds, 1.2% hits. normalized B-score (activity score, 25-100; higher = stronger inhibition) at 10 µM;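 active means ratio plate-corrected score three or more library SD toward inhibition, starting fluorescence score within five deviations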;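 further: score derived from kinetic fluorescence span divided by baseline fluorescence per well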
Hep lipid drop – inhibitors of hepatocyte lipid droplet formation, primary screen, imaging, high-throughput imaging, BODIPY stain. AML12 mouse hepatocytes, oleate lipid droplets. inhibition, % at 6.5 µM. 240,000 compounds, 0.4% hits;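 active means lipid droplet intensity inhibited by at least 50%, with more than 500 cells counted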
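Material – mouse AML12 hepatocyte cell line, fixed after treatment · Compound dosing – one dose, 6.5 µM compound · Times – compound with oleate, overnight · Measured by – Image-based BODIPY and DAPI two-channel analysis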
The depositor's hits bear a star; i = inactive; · = not tested or not shown. Compounds with a hit are over-represented: about 4.2% of the library has one in this group of screens.

SMILES	CHOP inhibitor	ANO1 activ	XBP1 UPR activ	CHOP UPR activ	ANO1 block	Hep lipid drop
CC(C)CCc1noc(CN2CCN(c3ccc(Cl)cn3)CC2)n1	9	i	1	-1	i	7
O=C(NCc1ccccc1)c1cccc(COc2cc(Cl)ccc2Cl)c1	5	i	4	4	i	-29
O=c1[nH]c2ccccc2nc1/C=C/c1ccc(Cl)cc1	11	i	10	6	i	6
CN(Cc1ccc2c(c1)OCO2)C(=O)c1cc(-c2ccccc2)c(N2CCOCC2)s1	·	i	-1	2	·	·
NS(=O)(=O)c1ccc(N2N=C(c3ccccc3)CC2c2ccccc2)cc1 (stereo not given)	81*	i	-3	0	i	12
CCCN(CC(=O)Nc1ccccc1OC)C(=O)c1ccc(S(=O)(=O)NCc2ccco2)cc1	·	-45*	-1	-2	·	·
O=C1COC(c2ccccc2)=CN1Cc1ccccc1	·	i	-1	0	i	·
CCCCN(CCCC)Cc1cc2ccccc2c2c1COC2	76*	i	-4	1	i	-7
CC(=O)Nc1ccc(NC(=O)COc2cc(O)c3c(c2)OC(C)(C)CC3=O)cc1	·	i	1	1	i	-2
S=C1Cc2ccccc2N1	107*	i	·	·	·	3
Cc1ccc(OCCNC(=O)C(C)SCC(=O)Nc2ccc(F)cc2)cc1 (stereo not given)	·	i	2	-1	·	·
CCCCCCCCCCS(=O)(=O)N/N=C/c1ccc([N+](=O)[O-])cc1	-4	i	-1	2	100*	-13
Cc1nccn1-c1cc(C(C)(C)C)nc2c(-c3ccccc3)cnn12	80*	i	0	2	i	16
N#Cc1ccc(-c2ccc(F)cc2)nc1Oc1ccc(F)cc1	81*	i	-2	-1	i	·
Cc1cc(NCc2ccccc2)nc(-c2ccccc2O)n1	79*	i	0	7	i	·
CCOC(=O)c1ccc(N2C(=O)CC(N3CCN(Cc4ccccc4)CC3)C2=O)cc1 (stereo not given)	1	i	6	-1	i	·
Cc1cc(-c2ccc(Cl)cc2Cl)c(C#N)c(=O)[nH]1	-13	i	0	-1	i	2
Cc1c(C(=O)NCCSCc2ccc(Cl)cc2Cl)cccc1[N+](=O)[O-]	72*	i	-2	-1	i	·
CCOC(=O)C1(Cc2ccccc2)CCN(Cc2ccc(C3CCCCO3)s2)CC1 (stereo not given)	41	i	-1	2	i	-3
COc1ccc(N2C(=O)c3ccccc3C2=O)cc1	0	i	-1	2	i	4
Cc1ccc2[nH]c(C)c(/C=N/Nc3nc4ccccc4s3)c2c1	78*	i	0	-2	i	·
CC(C)c1ccc(-c2nc3ccccc3s2)cc1	93*	i	-7	-9	i	-6
Cc1ccc(-c2oc3ncnc(N)c3c2-c2ccc(C)cc2)cc1	82*	i	0	0	i	-3
CCN(CCCNC(=O)CCc1nc(-c2ccc(OC)cc2)no1)c1cccc(C)c1	64	i	-4	-2	100*	4
O=C(COc1ccc(Cl)cc1)NCc1nnc(SCC(=O)Nc2ccccc2F)o1	12	i	-2	0	i	-9
SMILES	CHOP inhibitor	ANO1 activ	XBP1 UPR activ	CHOP UPR activ	ANO1 block	Hep lipid drop
CCc1ccc(Nc2n[n+](-c3ccccc3)c(-c3ccc(OCc4ccccc4)cc3)s2)cc1	·	i	0	4	100*	-2
O=c1[nH]c2ccc(NCc3ccccc3OCc3ccc(Cl)cc3)cc2[nH]1	·	i	-4	4	i	-7
Cc1ccc2oc(/N=C(\N)NC(=O)C(C)(C)C)nc2c1	86*	i	-10	-8	i	-4
CN1CCN(CC(=O)N2N=C(c3cccs3)CC2c2ccco2)CC1 (stereo not given)	-17	i	3	0	i	10
CCc1ccc2[nH]c(=O)c(CN(Cc3nnnn3C3CCCC3)C3CCCCC3)cc2c1	78*	i	2	0	i	·
Cc1cccc(NC(=O)CSc2nnc(Cn3nnc(-c4ccccc4)n3)n2-c2ccccc2)c1	78*	i	2	1	i	·
O=C(Nc1ccccc1F)C(=Cc1sc(N2CCOCC2)nc1-c1ccccc1)C(=O)Nc1ccccc1F	48	i	3	0	i	68*
O=C(Nc1cccnc1)c1ccccc1Oc1ccccc1	15	i	0	-1	i	0
COc1ccc(C(=O)Nc2cccc(/C=C(\CCC(=O)O)c3nc4ccccc4s3)c2)cc1	83*	i	-1	1	i	8
COC(=O)c1sc(-c2ccc(C(C)(C)C)cc2)cc1NC(=O)CSCC(=O)O	77*	i	1	4	i	-12
COC1C(O)C(O)C(O)C(O)C1O (stereo not given)	·	i	·	·	·	·
Cc1ccc(C)c(NS(=O)(=O)c2cc(C(=O)NCCSC3CCCCC3)ccc2C)c1	70	i	-3	-2	i	·
O=C(NC1=NC2CCCCC2N1)c1ccccc1 (stereo not given)	10	-6.6*	-6	-4	i	4
CCCCCN1CC(=O)N2Cc3[nH]c4ccccc4c3C[C@H]2C1=O	·	i	-3	0	i	3
Clc1cccc(COn2c(-c3ccc(Cl)cc3Cl)nc3ncccc32)c1	74*	i	-2	0	i	1
COc1cccc(NC(=O)Nc2nnc(-c3ccccc3SCc3ccccc3)s2)c1	62	i	4	4	i	2
Cc1cc(NC2CCCCC2)nc(-c2ccccc2O)n1	87*	i	4	1	i	·
Cc1ccc(S(=O)(=O)N/N=C/c2ccc(OS(=O)(=O)c3ccc(C)c([N+](=O)[O-])c3)cc2)cc1	80*	i	-1	3	i	18
Nc1c(/C=C2/C=CC(=O)C(O)=C2)c(=O)nc2sc(CC(=O)N3CCCCC3)nn12	·	-5.5*	-1	-3	i	2
CC(Cn1cncn1)C(=O)N1CCN(S(=O)(=O)c2ccccc2)CC1 (stereo not given)	·	i	4	2	i	14

Source: PubChem BioAssay
